PubChem BioAssay AID624102 (Broad Institute, 2012)
The source made the active and inactive calls.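 Rule for the calls: active = fitted curve reaches a 35% signal drop at a concentration no higher than twice the top valid dose, in duplicate at both wavelengths; inactive = the rest, including activity in the opposite direction.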

Assay: iron-limited Pseudomonas aeruginosa growth inhibition – whole organism, absorbance 405 nm, EDDHA, dry powder, set 8, dose response (AID 624102)
Conditions: P. aeruginosa with EDDHA, growth/pyoverdine A405, 24-30 h; series mostly up to 120 µM; activity change, negative = inhibition: at the top concentration
Outline: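 Test system: P. aeruginosa ATCC 15692 cells | Input: Bacterial inoculum at final OD600 of 0.0000005 | Medium: Succinate M9 plus 2 µM EDDHA | Timing: Bacterial growth with compound for 24-30 h at 37 °C | Signal: Absorbance at 405 nm reflecting pyoverdine production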

Activity change, negative = inhibition, inactive:
COCCOCCC(C#N)c1ccc(F)cc1 (centres undefined) -11.5%
CCCCC(C#N)c1ccccn1 (centres undefined) 9.67%
N#CC(c1ccc(F)cc1)c1cccc(Cl)n1 (centres undefined) -19.5%
N#CC(c1ccc(Cl)cc1)c1ccccn1 (centres undefined) -21.4%
CN(C)CCCC(C#N)c1ccc(F)cc1 (centres undefined) -30.1%
COCCC(C#N)c1ccc(F)cc1 (centres undefined) 11%
COCCOCCC(C#N)c1ccc(Cl)cc1 (centres undefined) 5.21%
CCCCC(C#N)c1ccc(Cl)cn1 (centres undefined) -2.26%
N#CC(c1ccc(Cl)cc1)N1CCCC1 (centres undefined) -18.7%
COCCC(C#N)c1ccc(Cl)cc1 (centres undefined) -19.6%
N#CC(c1ccc(C(F)(F)F)c(Cl)n1)c1ccccc1OC(F)(F)F (centres undefined) -13.1%
CCCCC(c1ccc(Cl)cc1)c1nn[nH]n1 (centres undefined) -6.73%
COCCNC(C#N)c1ccc(Cl)cc1 (centres undefined) 1.55%
CCCCC(C#N)c1ccc(F)cc1 (centres undefined) 6.71%
CCCCC(C#N)c1ccc(Cl)cc1 (centres undefined) -0.081%
Clc1ccc(C(c2cccc(Cl)n2)c2nn[nH]n2)cc1 (centres undefined) 20.6%
CCCCC(C#N)c1ccc(F)cn1 (centres undefined) 1.31%
N#CC1c2ccc(Cl)cc2CCc2cccnc21 (centres undefined) 25.8%
N#Cc1cccc(C(C#N)c2ccc(F)cc2)n1 (centres undefined) -3.09%
